Tests used:
U373 MG [1] = experiment: Antimigratory activity against human U373 glioblastoma cell line at 100nM after 22h; type: functional, U-373MG ATCC
Outline: (§1)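 Computer-assisted videomicroscopy tracking of living cultured cells, one image every 4 min over 24 h; migration scored as maximum relative distance from origin (MRDO) per cell, read at 12 or 22 h with compound at 100 nM or without (control). Control normalized to 0%. Triplicate analyses, 121–184 cells per condition; mean ± standard error.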

U373 MG [2] = experiment: Cytotoxicity against human U373 glioblastoma cell line; type: functional, cell-based, U-373MG ATCC
Outline: (§2)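 Colorimetric MTT assay on cultured human cancer cells after 3 days of continuous drug exposure. IC50 is the concentration that reduces overall cell-population growth by 50% relative to untreated cells.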

PC-3 [3] = experiment: Antimigratory activity against human PC3 prostate cancer cell line at 100 nM after 22h; type: functional; settings: PC-3, 22 h; outline: as §1
A549 [4] = experiment: Antimigratory activity against human A549 NSCLC cell line at 100 nM after 12h; type: functional; settings: A549, 12 h; outline: as §1
MCF7 = experiment: Cytotoxicity against human MCF7 breast cancer cell line; type: functional, cell-based; outline: as §2
PC-3 [5] = experiment: Antimigratory activity against human PC3 prostate cancer cell line at 100 nM after 12h; type: functional; settings: PC-3, 12 h; outline: as §1
U373 MG [6] = experiment: Antimigratory activity against human U373 glioblastoma cell line at 100 nM after 12h; type: functional, U-373MG ATCC; outline: as §1
PC-3 [7] = experiment: Cytotoxicity against human PC3 prostate cancer cell line; type: functional, cell-based; outline: as §2
HCT-15 = experiment: Cytotoxicity against human HCT15 colon cancer cell line; type: functional, cell-based; outline: as §2
A549 [8] = experiment: Cytotoxicity against human A549 NSCLC cell line; type: functional, cell-based; outline: as §2
Hs 683 = experiment: Cytotoxicity against human Hs683 cancer cell line; type: functional, cell-based; outline: as §2
A549 [9] = experiment: Antimigratory activity against human A549 NSCLC cell line at 100 nM after 22h; type: functional; settings: A549, 22 h; outline: as §1
Mus musculus = experiment: Toxicity in mice at 160 mg/kg, ip 28 days post dose; type: organism-based; design: dose 160 mg/kg, route intraperitoneal; settings: in vivo, 672 h
Outline: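 Healthy, non-tumor-grafted mice received a single acute ip dose of 160 mg/kg. Body weight and survival were recorded over at least 28 days after dosing to detect toxic effects.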

Structure (SMILES)	inhibition at 0.1 µM (U373 MG [1]) [%]	IC50 (U373 MG [2]) [µM]	inhibition at 0.1 µM (PC-3 [3]) [%]	inhibition at 0.1 µM (A549 [4]) [%]	IC50 (MCF7) [µM]	inhibition at 0.1 µM (PC-3 [5]) [%]	inhibition at 0.1 µM (U373 MG [6]) [%]	IC50 (PC-3 [7]) [µM]	IC50 (HCT-15) [µM]	IC50 (A549 [8]) [µM]	IC50 (Hs 683) [µM]	inhibition at 0.1 µM (A549 [9]) [%]	Activity (Mus musculus)
COc1ccc(OC)c([C@@H]2C[C@H]3[C@@H]4CC=C5C[C@@H](O[C@@H]6O[C@H](CO[C@H]7O[C@H](CO)[C@@H](O)[C@H](O)[C@H]7O)[C@@H](O)[C@H](O)[C@H]6O)CC[C@]5(C)[C@H]4CC[C@]3(C)[C@H]2C(C)=O)c1	-18	> 10	-9	-34	> 10	-7	-18	> 10	> 10	> 10	> 10	-40	Non-toxic
COc1ccc(OC)c([C@@H]2C[C@H]3[C@@H]4CC=C5C[C@@H](O)CC[C@]5(C)[C@H]4CC[C@]3(C)[C@H]2[C@H](C)O)c1		> 10			> 10			> 10	> 10	> 10	> 10		Non-toxic
COc1ccc(OC)c([C@@H]2C[C@H]3[C@@H]4CC=C5C[C@@H](O[C@H]6O[C@H](CO[C@@H]7O[C@H](CO)[C@@H](O)[C@H](O)[C@H]7O)[C@@H](O)[C@H](O)[C@H]6O)CC[C@]5(C)[C@H]4CC[C@]3(C)[C@H]2C(C)=O)c1	-1	> 10	-1	0	> 10	11	0	> 10	> 10	> 10	> 10	-4	Non-toxic
COc1ccc(OC)c([C@@H]2C[C@H]3[C@@H]4CC=C5C[C@@H](O[C@@H]6O[C@H](CO)[C@@H](O)[C@H](O)[C@H]6NC(C)=O)CC[C@]5(C)[C@H]4CC[C@]3(C)[C@H]2C(C)=O)c1	-3	> 10	12	-39	> 10	11	-17	> 10	> 10	> 10	> 10	-39	Non-toxic
COc1ccc(OC)c([C@@H]2C[C@H]3[C@@H]4CC=C5C[C@@H](O[C@H]6O[C@@H](C)[C@@H](O)[C@@H](O)[C@@H]6O)CC[C@]5(C)[C@H]4CC[C@]3(C)[C@H]2C(C)=O)c1	-38	> 10	-15	-8	> 10	-23	-25	> 10	> 10	> 10	> 10	-8	Non-toxic
COc1ccc(OC)c([C@@H]2C[C@H]3[C@@H]4CC=C5C[C@@H](O[C@@H]6O[C@H](CO)[C@@H](O)[C@H](O)[C@@H]6O)CC[C@]5(C)[C@H]4CC[C@]3(C)[C@H]2C(C)=O)c1	-4	> 10	-1	20	> 10	2	2	> 10	> 10	> 10	> 10	1	Non-toxic
COc1ccc(OC)c([C@@H]2C[C@H]3[C@@H]4CC=C5C[C@@H](O[C@@H]6O[C@H](CO)[C@@H](O)[C@H](O)[C@H]6O)CC[C@]5(C)[C@H]4CC[C@]3(C)[C@H]2C(C)=O)c1	-8	> 10	6	2	> 10	2	-6	> 10	> 10	> 10	> 10	9	Non-toxic
COc1ccc(OC)c([C@@H]2C[C@H]3[C@@H]4CC=C5C[C@@H](O[C@H]6O[C@H](CO)[C@@H](O[C@H]7O[C@H](CO)[C@@H](O)[C@H](O)[C@H]7O)[C@H](O)[C@H]6O)CC[C@]5(C)[C@H]4CC[C@]3(C)[C@H]2C(C)=O)c1	-8	> 10	-5	10	> 10	-5	2	> 10	> 10	> 10	> 10	5	Non-toxic
COc1ccc(OC)c([C@@H]2C[C@H]3[C@@H]4CC=C5C[C@@H](O[C@@H]6O[C@H](CO)[C@H](O)[C@H](O)[C@H]6O)CC[C@]5(C)[C@H]4CC[C@]3(C)[C@H]2C(C)=O)c1	1	> 10	-8	2	> 10	7	8	> 10	> 10	> 10	> 10	4	Non-toxic
COc1ccc(OC)c([C@@H]2C[C@H]3[C@@H]4CC=C5C[C@@H](O)CC[C@]5(C)[C@H]4CC[C@]3(C)[C@H]2C(C)=O)c1	7	> 10	10	0	> 10	5	2	> 10	> 10	> 10	> 10	6	Non-toxic
COc1ccc(OC)c([C@@H]2C[C@H]3[C@@H]4CC=C5C[C@@H](O[C@@H]6O[C@H](CO)[C@@H](O[C@@H]7O[C@H](CO)[C@@H](O)[C@H](O)[C@H]7O)[C@H](O)[C@H]6O)CC[C@]5(C)[C@H]4CC[C@]3(C)[C@H]2[C@H](C)O[C@@H]2O[C@H](CO)[C@@H](O[C@@H]3O[C@H](CO)[C@@H](O)[C@H](O)[C@H]3O)[C@H](O)[C@H]2O)c1	4	> 10	-17	4	> 10	9	-8	> 10	> 10	> 10	> 10	3	Non-toxic
COc1ccc(OC)c([C@@H]2C[C@H]3[C@@H]4CC=C5C[C@@H](O[C@@H]6O[C@H](CO[C@H]7O[C@H](CO)[C@@H](O)[C@H](O)[C@H]7O)[C@@H](O)[C@H](O)[C@H]6O)CC[C@]5(C)[C@H]4CC[C@]3(C)[C@H]2[C@H](C)O[C@@H]2O[C@H](CO[C@H]3O[C@H](CO)[C@@H](O)[C@H](O)[C@H]3O)[C@@H](O)[C@H](O)[C@H]2O)c1	-9	> 10	10	9	> 10	8	-14	> 10	> 10	> 10	> 10	0	Non-toxic

— ChEMBL document CHEMBL1138155, “A lactosylated steroid contributes in vivo therapeutic benefits in experimental models of mouse lymphoma and human glioblastoma” (J Med Chem, 2006)
